Measured values: PMC8873552 (Chemical Science, 2021)

Tests used:
[1] = Reaction kinetics of acrolein–azide 1,3-dipolar cycloaddition; type: physicochemical
[2] = system: A549 cell xenograft-bearing nude mice; assay: Intravenous therapy of xenograft mice; type: in vivo, mouse; settings: 240 nmol; for survival: every three days for ten days; for tumor growth: every three days for ten days (four injections)
Method in brief: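 Nude mice bearing A549 xenografts were injected intravenously every three days over ten days, four injections in total, at twice the intratumoral concentration. Comparison groups matched the intratumoral study. Tumour growth and body weight were monitored.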

[3] = system: A549 cell xenograft-bearing nude mice; assay: Intratumor therapy of xenograft mice; type: in vivo, mouse; settings: intratumoral, 120 nmol
Method in brief: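 Nude mice bearing A549 xenografts received intratumoral injections once daily for 12 days. Comparison groups were vehicle, the azide control, the phenyl-azide conjugate and free drug. Tumour growth, body weight and survival were monitored.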

[4] = In vivo drug release analysis; parameters: species or system mouse; settings: two hours after intratumoral administration
Method in brief: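 A549 xenograft-bearing nude mice were dosed intratumorally. Two hours later, tumour and urine extracts were analysed by RP-HPLC for intact prodrug and free drug.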

SMILES: [N-]=[N+]=Nc1ccccc1 [Compound 1a, phenyl azide]
- second-order rate constant (k), reaction with acrolein to give triazoline 3a ([1]; formation of triazoline 3a): 0.00065 M⁻¹ s⁻¹

SMILES: CC(C)c1cccc(C(C)C)c1N=[N+]=[N-] [Compound 1d, 2,6-diisopropylphenyl azide]
- second-order rate constant (k), formation of 4-formyl-1,2,3-triazole 4d ([1]; formation of 4d): 0.00095 M⁻¹ s⁻¹
- second-order rate constant (k), reaction with acrolein to give heterocycle 6 ([1]; formation of heterocycle 6): 0.00633 M⁻¹ s⁻¹
- rate ratio, formation of heterocycle 6 versus 4-formyl-1,2,3-triazole 4d ([1]; times faster): 6.6 times
- rate constant ratio, 1d to heterocycle 6 versus 1a to triazoline 3a ([1]; times higher): 9.7 times

SMILES: Cc1cc(C(C)C)c(N=[N+]=[N-])c(C(C)C)c1 [Compound 9, 4-methyl-2,6-diisopropyl-phenyl azide]
- tumor size ([2]; by two weeks): 800 mm^3
- survival [2]: survived less than three weeks after treatment
- tumor growth [2]: does not have any effect
- survival ([3]; every day for 12 days): survived less than twelve days after treatment
- tumor growth ([3]; every day for 12 days): does not retard the tumor growth
- tumor size ([3]; in two weeks): 900 mm^3

SMILES: CO[C@@]12[C@H](COC(N)=O)C3=C(C(=O)C(C)=C(N)C3=O)N1C[C@@H]1N[C@@H]12 [MMC, mitomycin C]
- body weight ([2]; every three days): the body weight loss was very drastic
- survival [2]: could not survive before the fourth injection
- tumor growth [2]: significantly inhibited tumor growth
- inflammation ([2]; tenth day of treatment): inflammation in the tail area
- compound detected in tumor extract [4]: the free drug could not be detected from the tumor
- compound detected in urine extract [4]: the secreted MMC drug was present in the urine
- body weight ([3]; every day for 12 days): more body weight loss
- survival ([3]; every day for 12 days): survived less than five days after treatment
- tumor growth ([3]; every day for 12 days): significantly inhibits tumor growth
- inflammation and ADRs ([3]; post-treatment day 4): inflammation on the whole body
